Measurements from PMC8395708 (JACS Au, 2021).

Key:
[1] = NO release, Nitrate/Nitrite Colorimetric Assay; format: physicochemical; details: degradation of BSA-bound DNIC, PBS pH 7.4
Outline: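 25 μM test compound was left to degrade under air for 2 d in 50 mM phosphate pH 7.4, SIF or SGFsp, or with BSA in PBS pH 7.4. For nitrate/nitrite, 10 μL sample was diluted in kit buffer with enzyme cofactor and nitrate reductase for 1 h at room temperature. NO equivalents were calculated from 0–35 μM nitrite/nitrate standard curves.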

[2] = Effect of BSA or L-cysteine on degradation of DNIC-1 in PBS; format: physicochemical
Outline: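 UV-vis stability: 25 μM test compound with 10 mg/mL BSA in PBS pH 7.4 at 37 °C under air. […] The same design was used with 150 μM L-cysteine instead of BSA, and with BSA under anaerobic conditions. Three independent experiments.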

[3] = molecular target: bovine serum albumin (BSA) (Bos taurus, UniProt P02769); experiment: Reaction of DNIC-1 with bovine serum albumin; format: binding; details: PBS pH 7.4, 37 °C, EPR
Chain of bovine serum albumin (BSA) (P02769 25-607): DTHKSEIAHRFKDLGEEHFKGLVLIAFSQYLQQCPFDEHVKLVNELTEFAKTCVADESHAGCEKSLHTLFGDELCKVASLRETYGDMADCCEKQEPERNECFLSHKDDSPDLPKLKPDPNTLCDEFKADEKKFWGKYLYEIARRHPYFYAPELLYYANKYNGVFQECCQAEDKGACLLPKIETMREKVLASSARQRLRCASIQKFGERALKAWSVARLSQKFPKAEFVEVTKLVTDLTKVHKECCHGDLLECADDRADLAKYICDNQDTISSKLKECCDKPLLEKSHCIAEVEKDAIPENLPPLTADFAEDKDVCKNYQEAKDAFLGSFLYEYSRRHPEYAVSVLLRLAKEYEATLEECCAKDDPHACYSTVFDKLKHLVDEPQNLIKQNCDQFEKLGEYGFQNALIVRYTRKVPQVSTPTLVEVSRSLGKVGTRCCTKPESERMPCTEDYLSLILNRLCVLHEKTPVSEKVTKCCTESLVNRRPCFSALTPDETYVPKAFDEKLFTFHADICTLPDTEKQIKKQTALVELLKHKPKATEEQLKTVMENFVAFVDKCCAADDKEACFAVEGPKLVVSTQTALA

[4] = format: in vivo, C57BL/6JNarl mice; details: mice, oral gavage 13.25 mg/kg

Substance | released nitric oxide [1] [equiv] | half-life of BSA-bound DNIC (UV-vis decay at 384 and 565 nm) ([2]; 25 μM DNIC-1 + 10 mg/mL BSA, PBS pH 7.4, aerobic, 37 °C) [h] | half-life of BSA-bound DNIC (decay of EPR signal) ([2]; 25 μM DNIC-1 + 50 mg/mL BSA, PBS pH 7.4, aerobic, 37 °C, EPR) [h] | stability under anaerobic condition ([2]; 10 mg/mL BSA, PBS pH 7.4, 37 °C, 24 h, anaerobic) | reaction time to plateau of BSA-bound DNIC formation [3] [min] | half-life in the small intestine [4] [h]
[(NO)2Fe(SR)(BSA)] (R = CH2CH2OH) [BSA-bound DNIC] | ~1.4 | 3.5 ± 0.3 | 3.5 ± 0.2 | No change of the UV–vis spectra | 15 | –
[(NO)2Fe(SR)(mucin)] (R = CH2CH2OH) [mucin-bound DNIC] | – | – | – | – | – | 3.0 ± 0.6
